Key:
[1] = target: cAMP and cAMP-inhibited cGMP 3',5'-cyclic phosphodiesterase 10A (Homo sapiens, UniProt Q9Y233); test: Inhibition of human recombinant PDE10A catalytic domain assessed reduction in [3H]cAMP hydrolysis preincubated with enzyme for 5 mins prior to substrate addition measured after 20 mins by scintillation proximity assay
Procedure, shortened: (§1)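 [3H]cAMP (40 nCi/mL, 1/3 Km) was added, then 20 min on ice (~30% turnover). Stopped with yttrium silicate SPA beads, settled 1.5 h at room temperature, CPM counted. IC50 from one-site competitive nonlinear fit, at least two independent runs.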

[2] = target: 3',5'-cyclic-AMP phosphodiesterase 4A (Homo sapiens, UniProt P27815); test: Inhibition of human recombinant PDE4A assessed reduction in [3H]cAMP hydrolysis preincubated with enzyme for 5 mins prior to substrate addition measured after 20 mins by scintillation proximity assay; procedure, shortened: as §1
Sequence of 3',5'-cyclic-AMP phosphodiesterase 4A (P27815 whole entry): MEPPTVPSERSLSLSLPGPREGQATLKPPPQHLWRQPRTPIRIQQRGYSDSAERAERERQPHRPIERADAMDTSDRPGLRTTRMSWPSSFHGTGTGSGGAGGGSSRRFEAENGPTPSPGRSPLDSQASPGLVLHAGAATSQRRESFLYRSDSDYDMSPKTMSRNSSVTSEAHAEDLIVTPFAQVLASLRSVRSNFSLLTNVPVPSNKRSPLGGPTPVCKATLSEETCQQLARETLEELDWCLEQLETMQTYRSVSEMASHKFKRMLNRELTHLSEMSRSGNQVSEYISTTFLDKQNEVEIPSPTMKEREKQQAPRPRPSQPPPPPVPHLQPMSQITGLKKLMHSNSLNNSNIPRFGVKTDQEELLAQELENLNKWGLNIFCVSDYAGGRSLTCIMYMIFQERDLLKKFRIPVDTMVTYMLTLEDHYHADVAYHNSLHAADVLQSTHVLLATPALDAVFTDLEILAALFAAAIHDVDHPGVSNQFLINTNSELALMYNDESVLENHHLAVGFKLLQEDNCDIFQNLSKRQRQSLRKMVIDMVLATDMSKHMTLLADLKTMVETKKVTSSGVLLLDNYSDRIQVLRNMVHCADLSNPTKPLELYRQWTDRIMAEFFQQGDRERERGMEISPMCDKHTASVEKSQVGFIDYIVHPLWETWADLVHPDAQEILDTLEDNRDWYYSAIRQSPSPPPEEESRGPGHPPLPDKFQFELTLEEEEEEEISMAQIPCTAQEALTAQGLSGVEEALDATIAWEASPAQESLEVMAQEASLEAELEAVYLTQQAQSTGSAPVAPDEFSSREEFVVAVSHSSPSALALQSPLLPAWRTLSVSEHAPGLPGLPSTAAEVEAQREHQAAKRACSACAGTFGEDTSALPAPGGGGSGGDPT

[3] = target: 3',5'-cyclic-AMP phosphodiesterase 4B (Homo sapiens, UniProt Q07343); test: Inhibition of human recombinant PDE4B assessed reduction in [3H]cAMP hydrolysis preincubated with enzyme for 5 mins prior to substrate addition measured after 20 mins by scintillation proximity assay; procedure, shortened: as §1
Sequence of 3',5'-cyclic-AMP phosphodiesterase 4B (Q07343 whole entry): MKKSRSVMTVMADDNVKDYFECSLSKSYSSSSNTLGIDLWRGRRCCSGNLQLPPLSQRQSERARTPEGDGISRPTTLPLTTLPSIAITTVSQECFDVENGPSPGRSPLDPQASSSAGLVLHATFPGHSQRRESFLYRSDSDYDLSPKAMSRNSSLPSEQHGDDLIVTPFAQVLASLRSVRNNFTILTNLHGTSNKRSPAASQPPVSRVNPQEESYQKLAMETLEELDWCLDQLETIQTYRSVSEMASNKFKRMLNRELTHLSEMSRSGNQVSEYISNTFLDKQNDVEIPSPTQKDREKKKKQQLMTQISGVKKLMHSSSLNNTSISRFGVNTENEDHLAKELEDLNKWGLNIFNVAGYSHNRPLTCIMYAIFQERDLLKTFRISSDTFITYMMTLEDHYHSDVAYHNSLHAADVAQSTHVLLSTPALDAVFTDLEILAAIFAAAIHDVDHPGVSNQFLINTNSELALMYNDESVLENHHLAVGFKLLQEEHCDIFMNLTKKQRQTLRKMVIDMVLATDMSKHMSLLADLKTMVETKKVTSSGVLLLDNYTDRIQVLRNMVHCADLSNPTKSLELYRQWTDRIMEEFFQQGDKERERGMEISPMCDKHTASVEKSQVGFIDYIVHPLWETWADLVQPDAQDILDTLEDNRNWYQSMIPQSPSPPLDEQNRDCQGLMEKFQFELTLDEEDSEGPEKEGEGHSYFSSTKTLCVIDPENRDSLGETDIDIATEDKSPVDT

[4] = target: cGMP-inhibited 3',5'-cyclic phosphodiesterase 3B (Homo sapiens, UniProt Q13370); test: Inhibition of human recombinant PDE3B assessed reduction in [3H]cAMP hydrolysis preincubated with enzyme for 5 mins prior to substrate addition measured after 20 mins by scintillation proximity assay; procedure, shortened: as §1
Sequence of cGMP-inhibited 3',5'-cyclic phosphodiesterase 3B (Q13370 whole entry): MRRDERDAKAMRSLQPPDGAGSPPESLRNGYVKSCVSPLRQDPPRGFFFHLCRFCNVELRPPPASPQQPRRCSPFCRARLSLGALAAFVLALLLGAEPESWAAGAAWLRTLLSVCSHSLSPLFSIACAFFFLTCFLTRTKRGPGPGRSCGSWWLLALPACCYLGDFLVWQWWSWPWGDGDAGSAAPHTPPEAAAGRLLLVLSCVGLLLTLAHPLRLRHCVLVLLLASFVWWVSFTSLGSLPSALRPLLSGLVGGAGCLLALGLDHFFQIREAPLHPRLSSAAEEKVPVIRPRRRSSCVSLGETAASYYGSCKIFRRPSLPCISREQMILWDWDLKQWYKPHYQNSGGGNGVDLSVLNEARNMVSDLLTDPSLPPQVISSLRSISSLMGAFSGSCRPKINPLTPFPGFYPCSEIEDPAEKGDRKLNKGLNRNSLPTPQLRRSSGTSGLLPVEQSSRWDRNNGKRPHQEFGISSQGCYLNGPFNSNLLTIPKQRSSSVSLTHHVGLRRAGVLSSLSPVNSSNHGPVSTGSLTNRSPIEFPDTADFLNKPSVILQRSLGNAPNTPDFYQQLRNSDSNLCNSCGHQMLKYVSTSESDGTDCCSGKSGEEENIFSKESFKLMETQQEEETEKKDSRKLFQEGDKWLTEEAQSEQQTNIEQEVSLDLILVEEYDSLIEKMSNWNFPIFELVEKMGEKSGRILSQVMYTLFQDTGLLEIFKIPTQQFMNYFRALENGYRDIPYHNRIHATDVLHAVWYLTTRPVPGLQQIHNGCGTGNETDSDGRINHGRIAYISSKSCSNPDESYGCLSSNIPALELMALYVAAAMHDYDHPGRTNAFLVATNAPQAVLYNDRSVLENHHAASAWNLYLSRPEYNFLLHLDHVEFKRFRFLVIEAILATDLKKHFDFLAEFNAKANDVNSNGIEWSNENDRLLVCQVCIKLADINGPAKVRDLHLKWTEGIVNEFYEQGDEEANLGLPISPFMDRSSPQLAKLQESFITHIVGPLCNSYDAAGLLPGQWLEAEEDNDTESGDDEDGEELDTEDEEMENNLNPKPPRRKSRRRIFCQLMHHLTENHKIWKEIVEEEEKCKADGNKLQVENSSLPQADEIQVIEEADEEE

[5] = target: cGMP-inhibited 3',5'-cyclic phosphodiesterase 3A (Homo sapiens, UniProt Q14432); test: Inhibition of human recombinant PDE3A assessed reduction in [3H]cAMP hydrolysis preincubated with enzyme for 5 mins prior to substrate addition measured after 20 mins by scintillation proximity assay; procedure, shortened: as §1
Sequence of cGMP-inhibited 3',5'-cyclic phosphodiesterase 3A (Q14432 whole entry): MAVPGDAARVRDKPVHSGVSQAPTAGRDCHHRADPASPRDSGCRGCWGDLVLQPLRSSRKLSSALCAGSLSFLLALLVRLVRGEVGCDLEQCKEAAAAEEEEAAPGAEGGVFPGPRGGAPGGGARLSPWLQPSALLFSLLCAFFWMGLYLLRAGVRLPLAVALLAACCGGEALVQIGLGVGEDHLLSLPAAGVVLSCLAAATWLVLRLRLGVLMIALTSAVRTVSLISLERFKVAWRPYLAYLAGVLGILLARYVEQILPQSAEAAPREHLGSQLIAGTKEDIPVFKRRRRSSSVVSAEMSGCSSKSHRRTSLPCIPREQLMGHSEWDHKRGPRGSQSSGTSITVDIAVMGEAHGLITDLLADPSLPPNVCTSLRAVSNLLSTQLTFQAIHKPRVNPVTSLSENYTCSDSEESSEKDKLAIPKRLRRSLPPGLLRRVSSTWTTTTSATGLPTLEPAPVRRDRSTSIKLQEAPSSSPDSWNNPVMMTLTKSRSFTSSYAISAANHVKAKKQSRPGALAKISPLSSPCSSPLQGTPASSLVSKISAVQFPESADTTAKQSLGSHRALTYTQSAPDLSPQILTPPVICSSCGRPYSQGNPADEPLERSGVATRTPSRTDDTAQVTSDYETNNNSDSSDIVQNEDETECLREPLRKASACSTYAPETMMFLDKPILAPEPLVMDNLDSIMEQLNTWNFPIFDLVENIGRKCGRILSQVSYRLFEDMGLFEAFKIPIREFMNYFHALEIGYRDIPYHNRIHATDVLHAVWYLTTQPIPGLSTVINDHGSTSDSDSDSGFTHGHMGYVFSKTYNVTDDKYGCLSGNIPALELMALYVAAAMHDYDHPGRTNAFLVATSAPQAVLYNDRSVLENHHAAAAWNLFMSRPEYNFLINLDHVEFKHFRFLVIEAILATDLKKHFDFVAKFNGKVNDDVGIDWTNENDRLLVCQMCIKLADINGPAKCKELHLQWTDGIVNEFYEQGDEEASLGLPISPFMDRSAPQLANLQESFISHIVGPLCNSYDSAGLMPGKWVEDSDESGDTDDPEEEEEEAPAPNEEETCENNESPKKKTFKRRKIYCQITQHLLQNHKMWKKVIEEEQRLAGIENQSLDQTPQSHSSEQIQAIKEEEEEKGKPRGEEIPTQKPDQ

Sequence of cAMP and cAMP-inhibited cGMP 3',5'-cyclic phosphodiesterase 10A (Q9Y233 whole entry, the tested form may be a part): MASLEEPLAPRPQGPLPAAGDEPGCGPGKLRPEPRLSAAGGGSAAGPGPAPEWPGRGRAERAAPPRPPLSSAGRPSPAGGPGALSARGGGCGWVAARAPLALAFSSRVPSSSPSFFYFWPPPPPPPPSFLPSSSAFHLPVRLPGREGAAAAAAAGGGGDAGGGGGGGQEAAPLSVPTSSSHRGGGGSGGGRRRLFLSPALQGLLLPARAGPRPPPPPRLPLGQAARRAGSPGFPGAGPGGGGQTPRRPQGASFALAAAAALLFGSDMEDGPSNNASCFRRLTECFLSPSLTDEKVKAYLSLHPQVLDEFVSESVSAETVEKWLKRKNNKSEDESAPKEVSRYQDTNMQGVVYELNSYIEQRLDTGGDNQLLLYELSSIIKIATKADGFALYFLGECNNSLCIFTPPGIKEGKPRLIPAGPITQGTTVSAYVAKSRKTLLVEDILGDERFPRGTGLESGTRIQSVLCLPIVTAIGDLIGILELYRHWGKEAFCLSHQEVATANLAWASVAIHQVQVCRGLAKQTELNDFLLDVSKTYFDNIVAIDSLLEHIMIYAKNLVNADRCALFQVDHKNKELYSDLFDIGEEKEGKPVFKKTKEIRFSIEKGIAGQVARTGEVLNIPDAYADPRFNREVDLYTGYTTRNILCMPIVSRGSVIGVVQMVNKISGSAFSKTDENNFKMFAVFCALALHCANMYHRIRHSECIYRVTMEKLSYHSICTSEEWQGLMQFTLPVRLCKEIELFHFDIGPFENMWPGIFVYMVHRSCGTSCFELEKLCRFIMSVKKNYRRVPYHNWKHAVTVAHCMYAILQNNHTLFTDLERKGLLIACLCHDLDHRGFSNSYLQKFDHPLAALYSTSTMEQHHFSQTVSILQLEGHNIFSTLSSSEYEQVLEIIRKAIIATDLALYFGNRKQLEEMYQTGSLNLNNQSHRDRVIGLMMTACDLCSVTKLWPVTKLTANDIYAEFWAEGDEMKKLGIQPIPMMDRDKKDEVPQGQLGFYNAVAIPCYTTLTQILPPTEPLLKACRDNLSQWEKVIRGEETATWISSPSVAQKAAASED

Row | IC50 [1] [µM] | IC50 [2] [µM] | IC50 [3] [µM] | IC50 [4] [µM] | IC50 [5] [µM] | Structure (SMILES)
1 | 4.25 | – | – | – | – | COc1ccc2nc(CNc3ccc(-c4c(-c5ccncc5)cnn4C)cc3)ccc2c1
2 | 0.00182 | 3.37 | 2.56 | 9.75 | 78 | COc1ccc2nc(COc3ccc(-c4nn(C)cc4-c4ccncc4)cc3)ccc2c1
3 | 0.415 | – | – | – | – | COc1ccc2nc(CSc3ccc(-c4nn(C)cc4-c4ccncc4)cc3)ccc2c1
4 | 0.4 | – | – | – | – | COc1ccc2ccc(CSc3ccc(-c4nn(C)cc4-c4ccncc4)cc3)nc2c1
5 | 7.4 | – | – | – | – | COc1ccc2ccc(CNc3ccc(-c4nn(C)cc4-c4ccncc4)cc3)nc2c1
6 | 10.9 | – | – | – | – | COc1cccc2ccc(CNc3ccc(-c4nn(C)cc4-c4ccncc4)cc3)nc12
7 | 0.00024 | 199 | 31.5 | 16.9 | 18.7 | COc1cc2ccccc2nc1COc1ccc(-c2c(-c3ccncc3)cnn2C)cc1
8 | 0.0814 | – | – | – | – | COc1cccc2nc(COc3ccc(-c4c(-c5ccncc5)cnn4C)cc3)ccc12
9 | 0.00178 | 5.6 | 7.1 | 3 | 1.5 | COc1ccc2nc(COc3ccc(-c4c(-c5ccncc5)cnn4C)cc3)ccc2c1
10 | 0.095 | – | – | – | – | COc1ccc2ccc(COc3ccc(-c4c(-c5ccncc5)cnn4C)cc3)nc2c1
11 | 1.85 | – | – | – | – | COc1cc(CSc2ccc(-c3c(-c4ccncc4)cnn3C)cc2)nc2ccccc12

Continued, compound first:

Row | Structure (SMILES) | IC50 [1] [µM] | IC50 [2] [µM] | IC50 [3] [µM] | IC50 [4] [µM] | IC50 [5] [µM]
12 | COc1ccc2nc(CSc3ccc(-c4c(-c5ccncc5)cnn4C)cc3)ccc2c1 | 0.61 | – | – | – | –
13 | COc1ccc2ccc(CSc3ccc(-c4c(-c5ccncc5)cnn4C)cc3)nc2c1 | 0.635 | – | – | – | –
14 | COc1cccc2ccc(CSc3ccc(-c4c(-c5ccncc5)cnn4C)cc3)nc12 | 3.05 | – | – | – | –
15 | COc1cc(CNc2ccc(-c3c(-c4ccncc4)cnn3C)cc2)nc2ccccc12 | 0.645 | – | – | – | –
16 | COc1ccc2ccc(CNc3ccc(-c4c(-c5ccncc5)cnn4C)cc3)nc2c1 | 5.15 | – | – | – | –
17 | COc1cccc2ccc(CNc3ccc(-c4c(-c5ccncc5)cnn4C)cc3)nc12 | 4.6 | – | – | – | –
18 | COc1cc2ccccc2nc1COc1ccc(-c2nn(C)cc2-c2ccncc2)cc1 | 0.0004 | 3.85 | 3.43 | 82.7 | 123
19 | COc1cc(COc2ccc(-c3nn(C)cc3-c3ccncc3)cc2)nc2ccccc12 | 0.00028 | 2.56 | 1.79 | 3.85 | 27.5
20 | COc1cccc2nc(COc3ccc(-c4nn(C)cc4-c4ccncc4)cc3)ccc12 | 0.06 | – | – | – | –
21 | COc1ccc2ccc(COc3ccc(-c4nn(C)cc4-c4ccncc4)cc3)nc2c1 | 0.046 | – | – | – | –
22 | COc1cccc2ccc(COc3ccc(-c4nn(C)cc4-c4ccncc4)cc3)nc12 | 0.0415 | – | – | – | –
23 | COc1cc(CSc2ccc(-c3nn(C)cc3-c3ccncc3)cc2)nc2ccccc12 | 0.168 | – | – | – | –
24 | COc1cccc2ccc(CSc3ccc(-c4nn(C)cc4-c4ccncc4)cc3)nc12 | 0.635 | – | – | – | –
25 | COc1cc(CNc2ccc(-c3nn(C)cc3-c3ccncc3)cc2)nc2ccccc12 | 13.9 | – | – | – | –
26 | COc1ccc2nc(CNc3ccc(-c4nn(C)cc4-c4ccncc4)cc3)ccc2c1 | 7.5 | – | – | – | –
27 | COc1cc(COc2ccc(-c3c(-c4ccncc4)cnn3C)cc2)nc2ccccc12 | 0.00036 | 4.18 | 5.06 | 4.8 | 29
28 | COc1cccc2ccc(COc3ccc(-c4c(-c5ccncc5)cnn4C)cc3)nc12 | 0.199 | – | – | – | –
